Screens as filed in PubChem BioAssay.
RGS4 block: RGS4 inhibitors, primary screen, cell-based, HEK293 M3R inducible RGS4, calcium flux; Regulator of G-protein signaling 4 (Homo sapiens), P49798; Fluo-4 calcium flux; stronger effect = higher value; triggered by carbachol at its EC20; B-score at 10 µM; 310,000 compounds, 0.45% hits;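 active = B-score, a plate-corrected calcium signal, over three deviations above library mean, with baseline fluorescence within five deviations of library mean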;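 also: RGS4 expression induced by doxycycline in cells with stable M3 receptor; B-score is computed from the integrated fluorescence ratio over baseline after carbachol; higher B-score means a larger calcium signal and so more RGS4 inhibition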
Target sequence (P49798 whole entry, looked up): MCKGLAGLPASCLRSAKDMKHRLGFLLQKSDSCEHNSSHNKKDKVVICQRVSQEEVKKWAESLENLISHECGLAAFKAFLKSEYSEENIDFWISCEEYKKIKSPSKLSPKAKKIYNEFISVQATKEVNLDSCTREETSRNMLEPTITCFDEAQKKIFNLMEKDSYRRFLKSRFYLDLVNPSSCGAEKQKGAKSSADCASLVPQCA
RGS4 pot: RGS4 potentiators or activators, primary screen, cell-based, HEK293 M3R inducible RGS4, calcium flux; B-score at 10 µM; 310,000 compounds, 0.92% hits; AID 463111, 2010; carbachol calcium flux Fluo4; stronger effect = lower value;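 active = B-score of the integrated calcium signal more than 4 SD below the library mean, with starting fluorescence not abnormally high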;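 also: negative B-score means reduced calcium response which marks RGS4 activation or potentiation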
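System: HEK293 FlpIn-TREx cells, stable M3R, doxycycline-inducible RGS4. Timing: overnight RGS4 induction, 30 min dye load 37 °C, 20 min compound RT. Also added: carbachol, ECmax concentration. Measured by: Fluo4 fluorescence kinetic imaging of calcium. Evaluation: integrated calcium ratio converted to B score.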
MrgX1 allo act: positive allosteric modulators of MrgX1, primary screen, HEK293 cells, Fluo-4 calcium flux. AID 588675, 2011. FDSS; stronger effect = higher value. B-score at 10 µM. 310,000 compounds, 0.63% hits. Mas-related G-protein coupled receptor member X1 (Homo sapiens), Q96LB2;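 active = plate-corrected calcium response at least 3 library SD above typical, normal starting fluorescence, not activating the receptor alone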;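 also: compound read alongside a low EC10 to EC30 dose of BAM8-22 agonist; peak minus trough fluorescence over baseline measured at the second addition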
Target sequence (Q96LB2 whole entry, looked up): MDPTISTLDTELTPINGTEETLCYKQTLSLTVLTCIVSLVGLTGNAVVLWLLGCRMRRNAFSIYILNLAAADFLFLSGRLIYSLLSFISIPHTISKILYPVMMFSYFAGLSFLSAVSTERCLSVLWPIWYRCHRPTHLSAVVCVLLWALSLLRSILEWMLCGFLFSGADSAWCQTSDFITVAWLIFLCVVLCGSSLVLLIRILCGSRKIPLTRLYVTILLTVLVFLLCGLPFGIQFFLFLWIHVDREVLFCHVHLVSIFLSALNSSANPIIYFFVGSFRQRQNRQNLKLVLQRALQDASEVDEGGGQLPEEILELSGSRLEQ
MrgX1 agonist: agonists of human MrgX1 receptor, primary screen, HEK293 cells, Fluo-4 calcium flux. 310,000 compounds, 0.44% hits. B-score at 10 µM. Fluo-4 calcium fluorescence, agonist mode; stronger effect = higher value. Mas-related G-protein coupled receptor member X1 (Homo sapiens), Q96LB2;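 active = calcium response B-score plate-corrected fluorescence ratio at least 3 library SD, with starting fluorescence B-score inside 5 SD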
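System – MrgX1-expressing HEK293 cells · Incubation – cells plated overnight, dye loaded 0.5 h 37 °C, 0.5 h room temperature · Technique – kinetic Fluo-4 NW fluorescence of intracellular calcium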
MrgX1 antagonist: antagonists of human MrgX1 receptor, primary screen, HEK293 cells, Fluo-4 calcium flux; Mas-related G-protein coupled receptor member X1 (Homo sapiens), Q96LB2; BAM8-22 antagonism; stronger effect = lower value; B-score at 10 µM; 310,000 compounds, 1.3% hits; AID 588676, 2011;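 active = calcium-response B-score plate-corrected more than 3 library SD below zero, starting fluorescence within 5 deviations, no agonist response on first addition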;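 also: peak minus trough fluorescence over baseline after final BAM8-22 challenge near maximal dose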
* hit, by the source's call; i = inactive; . = not tested or not shown. Sampled rows, rich in hits. Any-hit rate of the full collection: about 3.5%.

SMILES | RGS4 block | RGS4 pot | MrgX1 allo act | MrgX1 agonist | MrgX1 antagonist
CC1C(=O)N2CCCc3cc(S(=O)(=O)N4CCN(c5ccccc5F)CC4)cc1c32 (configuration not stated) | i | i | i | i | i
Cc1cc(NS(=O)(=O)c2ccc(NC(=O)c3cc(-c4ccccc4Cl)nc4ccccc34)cc2)no1 | i | i | i | 34* | i
O=C1c2cccc3cc([N+](=O)[O-])cc(c23)C(=O)N1c1nncs1 | i | i | i | i | i
O=S(=O)(/C=C/c1ccccc1)N1CCN(c2nc(-c3cccnc3)nc3ccccc23)CC1 | i | i | i | i | i
CCOC(=O)c1sc(=S)n(-c2ccccc2Cl)c1SC | i | -8.8* | 10* | i | i
COc1ccc(CCNC(=O)c2ccc3nc(-c4ccco4)c(-c4ccco4)nc3c2)cc1OC | . | . | i | i | -4.6*
COc1ccc(N2CCN(C(=O)C(=O)c3cn(CC(=O)N4CCCCCC4)c4ccccc34)CC2)cc1 | i | i | i | i | i
COc1ccc(/C=C2/SC(=S)N(CCC(=O)O)C2=O)cc1 | i | i | i | 31* | i
Cc1ccc(NCc2ccccc2O)cc1 | i | i | i | i | i
Cc1ccc(CN2C(=O)C3CCCN3c3ccc(C#N)cc32)cc1 (configuration not stated) | i | i | i | i | i
Cc1cc2ncn(-c3ncccc3[N+](=O)[O-])c2cc1C | i | i | i | 27* | i
O=C(CCCN1C(=O)c2ccccc2C1=O)NCCc1ccc(OC(F)F)cc1 | i | i | i | i | i
Cc1ccc(C(=O)NN2C(=O)/C(=C/c3cn(C)c4ccccc34)SC2=S)cc1 | . | . | i | i | -4.8*
Cc1ccc(NC(=O)CC2C(=O)NC3CCCCC3N2C(=O)c2ccc(F)cc2)cc1C (configuration not stated) | i | i | i | i | i
O=[N+]([O-])c1ccc2nc(-c3ccc(Cl)cc3)[nH]c2c1 | i | i | i | i | -5.8*
CCOC(=O)CN(c1ccccn1)S(=O)(=O)c1ccc(OC)cc1 | i | i | i | i | i
O=C(Nc1ccc(CN2CCOCC2)cc1)c1ccc(Cl)cc1 | i | i | i | i | i
Oc1c(Cl)cc(Cl)cc1Sc1cc(Cl)cc(Cl)c1O | i | i | i | 30* | i
CCOC(=O)c1ccc(Nc2nc(N)c3cc(OC)c(OC)cc3n2)cc1 | i | i | i | i | i
CC(NC(=O)C12CC3(C)CC(C)(CC(C)(C3)C1)C2)C(=O)O (configuration not stated) | i | i | i | i | i
CCCCn1c(=O)nc2n(-c3ccccc3C)c3ccccc3cc-2c1=O | i | -7.6* | i | i | i
CCN1/C(=C/C=C/c2oc3ccc4ccccc4c3[n+]2CC)Oc2ccc3ccccc3c21 | i | -9* | i | i | -7.8*
CCN(CCn1cccn1)C(=O)CC1C(=O)NCCN1Cc1ccc(F)cc1 (configuration not stated) | i | i | i | 29* | i
CN(CC(=O)Nc1c(Cl)cccc1Cl)C(=O)c1n[nH]c2ccccc12 | i | i | i | i | i
O=C(Cc1cccs1)NNC(=S)NCc1ccco1 | i | -8.2* | i | i | i
SMILES | RGS4 block | RGS4 pot | MrgX1 allo act | MrgX1 agonist | MrgX1 antagonist
COc1cc2c(cc1OC)-c1cc(NC3CCCCCC3)nc(=O)n1CC2 | i | i | i | i | -6.2*
O=C(Cn1nnc2ccccc21)OCC(=O)c1ccccc1 | i | i | i | i | -6.1*
N#C/C(=C\c1cccs1)Sc1nc2ccccc2s1 | i | i | i | i | -5.3*
CC(=O)N1CCN(C(c2ccccc2)c2ccccc2)CC1 | i | i | i | i | i
COc1ccc2[nH]c3c(c2c1)CCN1C(=O)N([C@@H](C)C(=O)NCc2ccccc2OC)C(=O)[C@]31C | i | i | i | i | i
COc1cc(/C=N\Nc2nc3ccccc3o2)cc(OC)c1OC | i | i | i | i | -6.6*
CCSc1nnc2n(-c3ccc(OC)cc3)c(=O)c3c4c(sc3n12)CCCC4 | i | i | i | i | i
N#CC1=C(N)Oc2cc(O)ccc2C1c1ccccc1 (configuration not stated) | i | i | i | i | i
COc1ccc([N+](=O)[O-])cc1NC(=O)c1ccccc1N(C)S(C)(=O)=O | i | i | 7* | i | i
CC(Oc1ccc(Br)cc1)C(=O)NC1CCN(Cc2ccccc2)CC1 (configuration not stated) | i | -7.6* | i | i | i
COc1ccc(/C=N\NC(=O)c2ccc(F)cc2)cc1COc1cc(F)ccc1[N+](=O)[O-] | i | -9.8* | i | i | i
CN(C)Cc1ccc(CNC(=O)COc2ccc3ccccc3c2)cc1 | i | i | i | i | i
CCc1nnc(NC(=O)c2cc([N+](=O)[O-])ccc2N2CCOCC2)s1 | i | i | i | i | -6.3*
CCOc1ccc(C(=O)NCC(=O)NNC(=O)C2COc3ccccc3O2)cc1OCC (configuration not stated) | i | i | i | i | -5.4*
COc1ccc(/C=C2\SC(c3ccc(C)cc3)=NC2=O)cc1OC | i | i | i | i | i
Cc1nn(-c2ccccc2)c(Cl)c1/C=N/NC(=O)c1ccc(NS(=O)(=O)c2cccs2)cc1 | i | i | 11* | i | i
CCN(CC)CCOC(=O)C1(c2ccc(OC)c(OC)c2)CCCC1 | i | i | i | i | i
COc1ccc(-c2cc(Cl)cc3c(=O)c4ccccc4n(C)c23)cc1F | i | i | i | i | i
O=C(Nc1nc(-c2cc(F)ccc2F)cs1)C1=COCCO1 | i | i | i | i | -5.1*
O=C(NCC(c1ccco1)N1CCCC1)c1ccccc1Sc1ccc(C(F)(F)F)cc1[N+](=O)[O-] (configuration not stated) | i | -9* | i | i | i
CCn1c(Cl)c(C=O)s/c1=N\S(=O)(=O)c1ccccc1 | i | i | i | 31* | i
